From article PMC3282045 (Biochemistry, 2012)

T1: human sulfite oxidase (HSO, human SO) (Homo sapiens, UniProt P51687, R529Q)
T1 sequence (P51687 80-545 R529Q): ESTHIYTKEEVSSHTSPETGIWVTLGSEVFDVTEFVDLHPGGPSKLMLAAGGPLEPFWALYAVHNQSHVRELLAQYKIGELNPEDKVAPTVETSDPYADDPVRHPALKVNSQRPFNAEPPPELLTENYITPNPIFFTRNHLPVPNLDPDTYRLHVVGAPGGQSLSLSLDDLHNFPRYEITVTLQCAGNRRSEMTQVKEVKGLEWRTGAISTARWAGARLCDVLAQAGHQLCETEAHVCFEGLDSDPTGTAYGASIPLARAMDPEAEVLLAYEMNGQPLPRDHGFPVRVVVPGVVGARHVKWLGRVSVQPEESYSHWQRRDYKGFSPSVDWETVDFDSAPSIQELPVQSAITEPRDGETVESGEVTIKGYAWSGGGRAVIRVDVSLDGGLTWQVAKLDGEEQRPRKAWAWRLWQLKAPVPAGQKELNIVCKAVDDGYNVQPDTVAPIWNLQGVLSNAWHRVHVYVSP

T2: chicken sulfite oxidase (CSO, recombinant chicken SO) (Gallus gallus, UniProt P07850)
T2 sequence (P07850 1-459): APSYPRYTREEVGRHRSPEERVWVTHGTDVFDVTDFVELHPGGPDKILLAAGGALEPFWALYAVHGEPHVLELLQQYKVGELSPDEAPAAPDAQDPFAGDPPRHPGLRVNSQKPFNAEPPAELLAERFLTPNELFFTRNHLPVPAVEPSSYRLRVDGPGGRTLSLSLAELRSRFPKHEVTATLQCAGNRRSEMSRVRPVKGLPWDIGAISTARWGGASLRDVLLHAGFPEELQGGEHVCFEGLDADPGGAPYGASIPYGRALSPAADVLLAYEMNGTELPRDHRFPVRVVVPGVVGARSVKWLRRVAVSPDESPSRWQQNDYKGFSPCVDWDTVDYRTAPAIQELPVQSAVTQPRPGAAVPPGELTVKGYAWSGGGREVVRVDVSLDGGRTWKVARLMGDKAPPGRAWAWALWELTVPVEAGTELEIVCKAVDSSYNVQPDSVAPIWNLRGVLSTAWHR

T3: human sulfite oxidase (HSO, human SO) (Homo sapiens, UniProt P51687)
T3 sequence (P51687 80-545): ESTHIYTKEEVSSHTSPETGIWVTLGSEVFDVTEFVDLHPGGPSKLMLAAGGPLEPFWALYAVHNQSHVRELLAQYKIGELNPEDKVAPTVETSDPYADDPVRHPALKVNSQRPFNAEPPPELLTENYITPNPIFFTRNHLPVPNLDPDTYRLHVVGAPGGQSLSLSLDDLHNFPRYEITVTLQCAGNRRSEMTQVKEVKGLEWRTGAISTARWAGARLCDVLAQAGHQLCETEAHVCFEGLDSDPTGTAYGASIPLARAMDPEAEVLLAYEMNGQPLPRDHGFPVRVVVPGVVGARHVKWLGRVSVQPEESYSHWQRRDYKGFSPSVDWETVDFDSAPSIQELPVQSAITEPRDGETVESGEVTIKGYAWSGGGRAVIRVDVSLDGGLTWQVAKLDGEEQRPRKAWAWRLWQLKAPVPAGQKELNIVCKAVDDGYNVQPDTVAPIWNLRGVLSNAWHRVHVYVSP

T4: human sulfite oxidase (HSO, human SO) (Homo sapiens, UniProt P51687, R529M)
T4 sequence (P51687 80-545 R529M): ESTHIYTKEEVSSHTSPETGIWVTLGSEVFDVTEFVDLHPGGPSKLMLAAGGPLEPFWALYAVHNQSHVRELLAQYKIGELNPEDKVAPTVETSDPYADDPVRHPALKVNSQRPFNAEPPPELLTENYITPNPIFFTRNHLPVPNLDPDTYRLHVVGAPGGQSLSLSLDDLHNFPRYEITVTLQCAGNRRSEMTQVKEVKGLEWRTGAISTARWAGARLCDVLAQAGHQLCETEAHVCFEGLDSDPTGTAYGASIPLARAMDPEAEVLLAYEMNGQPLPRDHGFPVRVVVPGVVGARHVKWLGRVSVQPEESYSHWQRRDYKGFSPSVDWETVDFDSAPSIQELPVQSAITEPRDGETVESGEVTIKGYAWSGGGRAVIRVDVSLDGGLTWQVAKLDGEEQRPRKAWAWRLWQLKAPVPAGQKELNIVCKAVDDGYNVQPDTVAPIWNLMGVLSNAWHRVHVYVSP


Key:
[1] = target: T1, human sulfite oxidase (HSO, human SO); test: stopped-flow heme reduction; assay type: biochemical; conditions: read-out: Kd^sulfite; pH 8.5, 25 °C, anaerobic, no cyt c
Summary of the method: (§1)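 Recombinant enzyme expressed in E. coli TP1000 and purified. Anaerobic stopped-flow at 25 °C (dead-time <1.5 ms, 10 mm path), with argon-sparged solutions prepared in an anaerobic chamber. Enzyme at 0.3–0.8 μM was mixed with varied sulfite, no cyt c. Heme Soret change followed at 425 or 430 nm. Traces were fitted to single or double exponentials for kobs, then kobs versus sulfite fitted hyperbolically for kred and Kd.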

[2] = target: T2, chicken sulfite oxidase (CSO, recombinant chicken SO); test: steady-state cytochrome c reduction at […] nm; assay type: biochemical; conditions: read-out: Km^sulfite; pH 8.5, 25 °C, horse heart cyt c
[3] = target: T3, human sulfite oxidase (HSO, human SO); test: stopped-flow heme reduction; assay type: biochemical; conditions: read-out: Kd^sulfite; pH 8.5, 25 °C, anaerobic, no cyt c
Summary of the method: as §1

[4] = target: T4, human sulfite oxidase (HSO, human SO); test: stopped-flow heme reduction; assay type: biochemical; conditions: read-out: Kd^sulfite; pH 8.5, 25 °C, anaerobic, no cyt c
Summary of the method: as §1

[5] = substrate: O=S(O)O; test: purified protein; assay type: biochemical, Homo sapiens; conditions: pH 8.5, 25 °C, horse heart cyt c
[6] = substrate: O=[N+]([O-])O; test: purified protein; assay type: biochemical, Homo sapiens; conditions: pH 8.5, 25 °C, anaerobic, dithionite-reduced methyl viologen

| Kd [1] | Km [2] | Kd [3] | Kd [4] | Molecule | Km [5] | kcat [5] | Km [6] | kcat [6] |
| --- | --- | --- | --- | --- | --- | --- | --- | --- |
| 227 µM | 8.53 µM | 6.72 µM | 73.4 µM | O=S(O)O [sulfite] | – | – | – | – |
| – | – | – | – | human sulfite oxidase (HSO, human SO) (Homo sapiens; V531M) (protein) ESTHIYTKEEVSSHTSPETGIWVTLGSEVFDVTEFVDLHPGGPSKLMLAAGGPLEPFWALYAVHNQSHVRELLAQYKIGELNPEDKVAPTVETSDPYADDPVRHPALKVNSQRPFNAEPPPELLTENYITPNPIFFTRNHLPVPNLDPDTYRLHVVGAPGGQSLSLSLDDLHNFPRYEITVTLQCAGNRRSEMTQVKEVKGLEWRTGAISTARWAGARLCDVLAQAGHQLCETEAHVCFEGLDSDPTGTAYGASIPLARAMDPEAEVLLAYEMNGQPLPRDHGFPVRVVVPGVVGARHVKWLGRVSVQPEESYSHWQRRDYKGFSPSVDWETVDFDSAPSIQELPVQSAITEPRDGETVESGEVTIKGYAWSGGGRAVIRVDVSLDGGLTWQVAKLDGEEQRPRKAWAWRLWQLKAPVPAGQKELNIVCKAVDDGYNVQPDTVAPIWNLRGMLSNAWHRVHVYVSP | 3.54 µM | 15.8 s⁻¹ | – | – |
| – | – | – | – | human sulfite oxidase (HSO, human SO) (Homo sapiens) (protein) ESTHIYTKEEVSSHTSPETGIWVTLGSEVFDVTEFVDLHPGGPSKLMLAAGGPLEPFWALYAVHNQSHVRELLAQYKIGELNPEDKVAPTVETSDPYADDPVRHPALKVNSQRPFNAEPPPELLTENYITPNPIFFTRNHLPVPNLDPDTYRLHVVGAPGGQSLSLSLDDLHNFPRYEITVTLQCAGNRRSEMTQVKEVKGLEWRTGAISTARWAGARLCDVLAQAGHQLCETEAHVCFEGLDSDPTGTAYGASIPLARAMDPEAEVLLAYEMNGQPLPRDHGFPVRVVVPGVVGARHVKWLGRVSVQPEESYSHWQRRDYKGFSPSVDWETVDFDSAPSIQELPVQSAITEPRDGETVESGEVTIKGYAWSGGGRAVIRVDVSLDGGLTWQVAKLDGEEQRPRKAWAWRLWQLKAPVPAGQKELNIVCKAVDDGYNVQPDTVAPIWNLRGVLSNAWHRVHVYVSP | 8.25 µM | 26.9 s⁻¹ | 43000 µM | < 0.1 s⁻¹ |
| – | – | – | – | human sulfite oxidase (HSO, human SO) (Homo sapiens; R529M/Y400N) (protein) ESTHIYTKEEVSSHTSPETGIWVTLGSEVFDVTEFVDLHPGGPSKLMLAAGGPLEPFWALYAVHNQSHVRELLAQYKIGELNPEDKVAPTVETSDPYADDPVRHPALKVNSQRPFNAEPPPELLTENYITPNPIFFTRNHLPVPNLDPDTYRLHVVGAPGGQSLSLSLDDLHNFPRYEITVTLQCAGNRRSEMTQVKEVKGLEWRTGAISTARWAGARLCDVLAQAGHQLCETEAHVCFEGLDSDPTGTAYGASIPLARAMDPEAEVLLAYEMNGQPLPRDHGFPVRVVVPGVVGARHVKWLGRVSVQPEESYSHWQRRDNKGFSPSVDWETVDFDSAPSIQELPVQSAITEPRDGETVESGEVTIKGYAWSGGGRAVIRVDVSLDGGLTWQVAKLDGEEQRPRKAWAWRLWQLKAPVPAGQKELNIVCKAVDDGYNVQPDTVAPIWNLMGVLSNAWHRVHVYVSP | 42990 µM | 1.42 s⁻¹ | – | – |
| – | – | – | – | human sulfite oxidase (HSO, human SO) (Homo sapiens; Y400N) (protein) ESTHIYTKEEVSSHTSPETGIWVTLGSEVFDVTEFVDLHPGGPSKLMLAAGGPLEPFWALYAVHNQSHVRELLAQYKIGELNPEDKVAPTVETSDPYADDPVRHPALKVNSQRPFNAEPPPELLTENYITPNPIFFTRNHLPVPNLDPDTYRLHVVGAPGGQSLSLSLDDLHNFPRYEITVTLQCAGNRRSEMTQVKEVKGLEWRTGAISTARWAGARLCDVLAQAGHQLCETEAHVCFEGLDSDPTGTAYGASIPLARAMDPEAEVLLAYEMNGQPLPRDHGFPVRVVVPGVVGARHVKWLGRVSVQPEESYSHWQRRDNKGFSPSVDWETVDFDSAPSIQELPVQSAITEPRDGETVESGEVTIKGYAWSGGGRAVIRVDVSLDGGLTWQVAKLDGEEQRPRKAWAWRLWQLKAPVPAGQKELNIVCKAVDDGYNVQPDTVAPIWNLRGVLSNAWHRVHVYVSP | 850 µM | 16.91 s⁻¹ | – | – |
